Measurements as given in ChEMBL document CHEMBL1138555, “N-acylated and N,N'-diacylated imidazolidine-2-thione derivatives and N,N'-diacylated tetrahydropyrimidine-2(1H)-thione analogues: synthesis and antiproliferative activity” (Eur J Med Chem, 2009).

How the values were obtained:
MT4 = test: Antiproliferative activity against human MT4 cells assessed as reduction of growth by MTT assay; assay type: functional, cell-based
Method in brief: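 MT-4 lymphoblastoid T cells (ATCC) in RPMI 1640 with 10% FCS, penicillin/streptomycin, checked for mycoplasma. 1 × 10⁴ mock-infected cells per well with serial dilutions from a 100 mM DMSO stock. Incubated 4 days at 37 °C, viable cells counted by MTT. IC50 versus untreated controls by linear regression. Mean of three separate experiments.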

HL-60(TB) = test: Growth inhibition of human HL-60(TB) cells after 48 hrs by sulforhodamine B assay; assay type: functional; settings: HL-60, 48 h
Method in brief: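 NCI 60-cell-line screen protocol: cells exposed to compound at five 10-fold dilutions from 10^-4 to 10^-8 M for the last 48 h of a 72 h incubation. Sulforhodamine B protein assay estimated viability/growth. GI50 (50% growth inhibition) derived; where not reached or exceeded, reported as greater or less than the highest or lowest concentration tested.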

K562 = test: Growth inhibition of human K562 cells after 48 hrs by sulforhodamine B assay; assay type: functional; settings: K562, 48 h
Method in brief: (§1)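 NCI screen panel. Five 10-fold concentrations from 10^-4 to 10^-8 M. Exposure for the last 48 h of a 72 h incubation. Growth estimated by sulforhodamine B protein assay. GI50 is the concentration giving 50% growth inhibition. Where that level was not reached or was exceeded, the value is given as above or below the highest or lowest concentration tested.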

MOLT-4 = test: Growth inhibition of human MOLT4 cells after 48 hrs by sulforhodamine B assay; assay type: functional; settings: MOLT-4, 48 h; method in brief: as §1
[1] = Growth inhibition of human […] cells after 48 hrs by sulforhodamine B assay; assay type: functional; method in brief: as §1
SR = test: Growth inhibition of human SR cells after 48 hrs by sulforhodamine B assay; assay type: functional
Method in brief: (§2)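 NCI in vitro panel screen. Compounds tested at five 10-fold dilutions, 10^-4 to 10^-8 M. Cells in 96-well plates were exposed for the last 48 h of a 72 h incubation. Viability/growth was read by sulforhodamine B protein assay. GI50 is the concentration giving 50% growth inhibition. Values beyond the tested range are reported as greater or less than the maximum or minimum concentration.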

A549 = test: Growth inhibition of human A549 cells after 48 hrs by sulforhodamine B assay; assay type: functional; settings: A549, 48 h; method in brief: as §1
EKVX = test: Growth inhibition of human EKVX cells after 48 hrs by sulforhodamine B assay; assay type: functional; method in brief: as §1
HOP-62 = test: Growth inhibition of human HOP62 cells after 48 hrs by sulforhodamine B assay; assay type: functional; settings: HOP-62, 48 h; method in brief: as §1
HOP-92 = test: Growth inhibition of human HOP92 cells after 48 hrs by sulforhodamine B assay; assay type: functional; settings: HOP-92, 48 h; method in brief: as §1
NCI-H23 = test: Growth inhibition of human NCI-H23 cells after 48 hrs by sulforhodamine B assay; assay type: functional; settings: NCI-H23, 48 h; method in brief: as §1
NCI-H322M = test: Growth inhibition of human NCI-H322M cells after 48 hrs by sulforhodamine B assay; assay type: functional; method in brief: as §1
NCI-H460 = test: Growth inhibition of human NCI-H460 cells after 48 hrs by sulforhodamine B assay; assay type: functional; settings: NCI-H460, 48 h; method in brief: as §1
NCI-H522 = test: Growth inhibition of human NCI-H522 cells after 48 hrs by sulforhodamine B assay; assay type: functional; settings: NCI-H522, 48 h; method in brief: as §1
COLO 205 = test: Growth inhibition of human COLO205 cells after 48 hrs by sulforhodamine B assay; assay type: functional; settings: COLO 205, 48 h; method in brief: as §1
HCT-116 = test: Growth inhibition of human HCT116 cells after 48 hrs by sulforhodamine B assay; assay type: functional; settings: HCT-116, 48 h; method in brief: as §1
HCT-15 = test: Growth inhibition of human HCT15 cells after 48 hrs by sulforhodamine B assay; assay type: functional; settings: HCT-15, 48 h; method in brief: as §1
HT-29 = test: Growth inhibition of human HT-29 cells after 48 hrs by sulforhodamine B assay; assay type: functional; settings: HT-29, 48 h; method in brief: as §1
KM12 = test: Growth inhibition of human KM12 cells after 48 hrs by sulforhodamine B assay; assay type: functional; settings: KM12, 48 h; method in brief: as §1
SW-620 = test: Growth inhibition of human SW620 cells after 48 hrs by sulforhodamine B assay; assay type: functional; settings: SW-620, 48 h; method in brief: as §2
SF-268 = test: Growth inhibition of human SF268 cells after 48 hrs by sulforhodamine B assay; assay type: functional; settings: SF-268, 48 h; method in brief: as §1
SF-295 = test: Growth inhibition of human SF295 cells after 48 hrs by sulforhodamine B assay; assay type: functional; settings: SF-295, 48 h; method in brief: as §1
SNB-19 = test: Growth inhibition of human SNB19 cells after 48 hrs by sulforhodamine B assay; assay type: functional; settings: SNB-19, 48 h; method in brief: as §2
U-251 = test: Growth inhibition of human U251 cells after 48 hrs by sulforhodamine B assay; assay type: functional; settings: U-251, 48 h; method in brief: as §2
LOX IMVI = test: Growth inhibition of human LOXIMVI cells after 48 hrs by sulforhodamine B assay; assay type: functional; method in brief: as §1
Malme-3M = test: Growth inhibition of human MALME-3M cells after 48 hrs by sulforhodamine B assay; assay type: functional; method in brief: as §1
M14 = test: Growth inhibition of human M14 cells after 48 hrs by sulforhodamine B assay; assay type: functional; settings: M14, 48 h; method in brief: as §1
SK-MEL-2 = test: Growth inhibition of human SK-MEL-2 cells after 48 hrs by sulforhodamine B assay; assay type: functional; settings: SK-MEL-2, 48 h; method in brief: as §1
SK-MEL-28 = test: Growth inhibition of human SK-MEL-28 cells after 48 hrs by sulforhodamine B assay; assay type: functional; settings: SK-MEL-28, 48 h; method in brief: as §1
SK-MEL-5 = test: Growth inhibition of human SK-MEL-5 cells after 48 hrs by sulforhodamine B assay; assay type: functional; settings: SK-MEL-5, 48 h; method in brief: as §1
UACC-257 = test: Growth inhibition of human UACC257 cells after 48 hrs by sulforhodamine B assay; assay type: functional; settings: UACC-257, 48 h; method in brief: as §2
UACC-62 = test: Growth inhibition of human UACC62 cells after 48 hrs by sulforhodamine B assay; assay type: functional; settings: UACC-62, 48 h; method in brief: as §2
IGROV-1 = test: Growth inhibition of human IGROV1 cells after 48 hrs by sulforhodamine B assay; assay type: functional; settings: IGROV-1, 48 h; method in brief: as §1
OVCAR-3 = test: Growth inhibition of human OVCAR-3 cells after 48 hrs by sulforhodamine B assay; assay type: functional; settings: OVCAR-3, 48 h; method in brief: as §1
OVCAR-4 = test: Growth inhibition of human OVCAR4 cells after 48 hrs by sulforhodamine B assay; assay type: functional; settings: OVCAR-4, 48 h; method in brief: as §1
OVCAR-8 = test: Growth inhibition of human OVCAR8 cells after 48 hrs by sulforhodamine B assay; assay type: functional; settings: OVCAR-8, 48 h; method in brief: as §1
SK-OV-3 = test: Growth inhibition of human SKOV3 cells after 48 hrs by sulforhodamine B assay; assay type: functional; settings: SK-OV-3, 48 h; method in brief: as §1
786-0 = test: Growth inhibition of human 786-0 cells after 48 hrs by sulforhodamine B assay; assay type: functional; settings: 786-0, 48 h; method in brief: as §1
ACHN = test: Growth inhibition of human ACHN cells after 48 hrs by sulforhodamine B assay; assay type: functional; method in brief: as §1
CAKI-1 = test: Growth inhibition of human Caki1 cells after 48 hrs by sulforhodamine B assay; assay type: functional; settings: CAKI-1, 48 h; method in brief: as §1
RXF 393 = test: Growth inhibition of human RXF393 cells after 48 hrs by sulforhodamine B assay; assay type: functional; settings: RXF 393, 48 h; method in brief: as §1
SN12C = test: Growth inhibition of human SN12C cells after 48 hrs by sulforhodamine B assay; assay type: functional; method in brief: as §2
TK-10 = test: Growth inhibition of human TK10 cells after 48 hrs by sulforhodamine B assay; assay type: functional; settings: TK-10, 48 h; method in brief: as §2
UO-31 = test: Growth inhibition of human UO31 cells after 48 hrs by sulforhodamine B assay; assay type: functional; settings: UO-31, 48 h; method in brief: as §2
PC-3 = test: Growth inhibition of human PC3 cells after 48 hrs by sulforhodamine B assay; assay type: functional; settings: PC-3, 48 h; method in brief: as §1
DU-145 = test: Growth inhibition of human DU145 cells after 48 hrs by sulforhodamine B assay; assay type: functional; settings: DU-145, 48 h; method in brief: as §1
MCF7 = test: Growth inhibition of human MCF7 cells after 48 hrs by sulforhodamine B assay; assay type: functional; settings: MCF7, 48 h; method in brief: as §1
NCI/ADR-RES = test: Growth inhibition of human NCI/ADR-RES cells after 48 hrs by sulforhodamine B assay; assay type: functional; method in brief: as §1
MDA-MB-231 = test: Growth inhibition of human MDA-MB-231 cells after 48 hrs by sulforhodamine B assay; assay type: functional; settings: MDA-MB-231, 48 h; method in brief: as §1
MDA-MB-435 = test: Growth inhibition of human MDA-MB-435 cells after 48 hrs by sulforhodamine B assay; assay type: functional; settings: MDA-MB-435, 48 h; method in brief: as §1
BT-549 = test: Growth inhibition of human BT549 cells after 48 hrs by sulforhodamine B assay; assay type: functional; settings: BT-549, 48 h; method in brief: as §1
T47D = test: Growth inhibition of human T47D cells after 48 hrs by sulforhodamine B assay; assay type: functional; method in brief: as §2

## N#C/C(=C\N1CCN(C(=O)c2ccco2)C1=S)C(N)=O
MT4
  IC50: 4 µM
HL-60(TB)
  GI50: 22 µM
K562
  GI50: 9.1 µM
MOLT-4
  GI50: 39.8 µM
[1]
  GI50: 12.4 µM
SR
  GI50: 3 µM
A549
  GI50: 34.5 µM
EKVX
  GI50: 0.3 µM
HOP-62
  GI50: 25.6 µM
HOP-92
  GI50: 25.5 µM
NCI-H23
  GI50: 21.4 µM
NCI-H322M
  GI50: 17.6 µM
NCI-H460
  GI50: 4 µM
NCI-H522
  GI50: 18.7 µM
COLO 205
  GI50: 24.9 µM
HCT-116
  GI50: 21.2 µM
HCT-15
  GI50: 3.8 µM
HT-29
  GI50: 24.1 µM
KM12
  GI50: 7.5 µM
SW-620
  GI50: 22.1 µM
SF-268
  GI50: 11.7 µM
SF-295
  GI50: 32.1 µM
SNB-19
  GI50: 36.4 µM
U-251
  GI50: 11.5 µM
LOX IMVI
  GI50: 2.5 µM
Malme-3M
  GI50: 12.5 µM
M14
  GI50: 16.5 µM
SK-MEL-2
  GI50: 24.4 µM
SK-MEL-28
  GI50: 15.8 µM
SK-MEL-5
  GI50: 16.5 µM
UACC-257
  GI50: 23.3 µM
UACC-62
  GI50: 14 µM
IGROV-1
  GI50: 24 µM
OVCAR-3
  GI50: 19 µM
OVCAR-4
  GI50: 18.5 µM
OVCAR-8
  GI50: 43.6 µM
SK-OV-3
  GI50: 42.6 µM
786-0
  GI50: 18 µM
ACHN
  GI50: 11 µM
CAKI-1
  GI50: 11.8 µM
RXF 393
  GI50: 19.2 µM
SN12C
  GI50: 12 µM
TK-10
  GI50: 12.1 µM
UO-31
  GI50: 23.5 µM
PC-3
  GI50: 35.6 µM
DU-145
  GI50: 29.8 µM
MCF7
  GI50: 1.7 µM
NCI/ADR-RES
  GI50: 25.4 µM
MDA-MB-231
  GI50: 13.1 µM
MDA-MB-435
  GI50: 14.6 µM
BT-549
  GI50: 22.5 µM
T47D
  GI50: 9.3 µM
